In ChEMBL document CHEMBL4823286, “Synthesis and evaluation of novel 2,4-diaminopyrimidines bearing a sulfoxide moiety as anaplastic lymphoma kinase (ALK) inhibition agents” (Bioorg Med Chem Lett, 2021):
The source made the active and inactive calls. No cut-off for these calls is given here.

What was measured:
[1] = test system: NCI-H2228; assay: Antiproliferative activity against human NCI-H2228 cells assessed as inhibition of cell proliferation measured by CCK8 assay; type: functional, cell-based
Outline: (§1)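 Cell proliferation inhibition; IC50 given as mean ± SD of three independent experiments.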

[2] = test system: BaF3; assay: Antiproliferative activity against mouse BaF3 cells overexpressing ALK assessed as inhibition of cell proliferation measured by CCK8 assay; type: functional, cell-based; outline: as §1
[3] = test system: NCI-H2228; assay: Cell cycle arrest in human NCI-H2228 cells assessed as accumulation of cells in G1 phase at 20 nM measured after 12 hrs by PI staining based flow cytometry method (reference value: 67.77%); type: functional
Outline: (§2)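 NCI-H2228 cells exposed to 20 nM for 0, 12, 24 or 48 h, stained with PI and analysed by flow cytometry for G0/G1, S and G2/M fractions. Phase percentages quantified by analysis software; three independent experiments, representative run shown.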

[4] = test system: NCI-H2228; assay: Cell cycle arrest in human NCI-H2228 cells assessed as accumulation of cells in S phase at 20 nM measured after 12 hrs by PI staining based flow cytometry method (reference value: 30%); type: functional; outline: as §2
[5] = test system: NCI-H2228; assay: Cell cycle arrest in human NCI-H2228 cells assessed as accumulation of cells in G2/M phase at 20 nM measured after 12 hrs by PI staining based flow cytometry method (reference value: 2.23%); type: functional; outline: as §2
[6] = test system: NCI-H2228; assay: Cell cycle arrest in human NCI-H2228 cells assessed as accumulation of cells in G1 phase at 20 nM measured after 24 hrs by PI staining based flow cytometry method (reference value: 67.77%); type: functional; outline: as §2
[7] = test system: NCI-H2228; assay: Cell cycle arrest in human NCI-H2228 cells assessed as accumulation of cells in S phase at 20 nM measured after 24 hrs by PI staining based flow cytometry method (reference value: 30%); type: functional; outline: as §2
[8] = test system: NCI-H2228; assay: Cell cycle arrest in human NCI-H2228 cells assessed as accumulation of cells in G2/M phase at 20 nM measured after 24 hrs by PI staining based flow cytometry method (reference value: 2.23%); type: functional; outline: as §2
[9] = test system: NCI-H2228; assay: Cell cycle arrest in human NCI-H2228 cells assessed as accumulation of cells in G1 phase at 20 nM measured after 48 hrs by PI staining based flow cytometry method (reference value: 67.77%); type: functional; outline: as §2
[10] = test system: NCI-H2228; assay: Cell cycle arrest in human NCI-H2228 cells assessed as accumulation of cells in S phase at 20 nM measured after 48 hrs by PI staining based flow cytometry method (reference value: 30%); type: functional; outline: as §2
[11] = test system: NCI-H2228; assay: Cell cycle arrest in human NCI-H2228 cells assessed as accumulation of cells in G2/M phase at 20 nM measured after 48 hrs by PI staining based flow cytometry method (reference value: 2.23%); type: functional; outline: as §2
[12] = test system: NCI-H2228; assay: Cell cycle arrest in human NCI-H2228 cells assessed as downregulation of CDK4 protein expression at 20 nM measured after 12 to 48 hrs by western blot assay; type: functional, cell-based; conditions: time 12-48 hrs
Outline: (§3)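 Western blot of cell-cycle regulatory proteins in NCI-H2228 cells held at 20 nM for 0, 12, 24 or 48 h. Performed three times, representative blot shown.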

[13] = test system: NCI-H2228; assay: Cell cycle arrest in human NCI-H2228 cells assessed as downregulation of Cyclin D1 protein expression at 20 nM measured after 12 to 48 hrs by western blot assay; type: functional, cell-based; conditions: time 12-48 hrs; outline: as §3
[14] = test system: NCI-H2228; assay: Induction of apoptosis in human NCI-H2228 cells assessed as viable cells at 5 nM measured after 24 hrs by Annexin V-FITC.PI staining based flow cytometry assay (reference value: 95.6%); type: functional; conditions: read-out: Activity
Outline: (§4)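 After 24 h or 48 h exposure (5, 25, 50 nM; DMSO 0.01% control), NCI-H2228 cells were harvested, double-stained with Annexin V-FITC and PI and run on flow cytometry. Stage percentages quantified by software; three experiments, representative shown.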

[15] = test system: NCI-H2228; assay: Induction of apoptosis in human NCI-H2228 cells assessed as early apoptotic cells at 5 nM measured after 24 hrs by Annexin V-FITC/PI staining based flow cytometry assay (reference value: 2.18%); type: functional; outline: as §4
[16] = test system: NCI-H2228; assay: Induction of apoptosis in human NCI-H2228 cells assessed as late apoptotic cells at 5 nM measured after 24 hrs by Annexin V-FITC/PI staining based flow cytometry assay (reference value: 2.02%); type: functional; outline: as §4
[17] = test system: NCI-H2228; assay: Induction of apoptosis in human NCI-H2228 cells assessed as necrotic cells at 5 nM measured after 24 hrs by Annexin V-FITC/PI staining based flow cytometry assay (reference value: 0.21%); type: functional; outline: as §4
[18] = test system: NCI-H2228; assay: Induction of apoptosis in human NCI-H2228 cells assessed as viable cells at 25 nM measured after 24 hrs by Annexin V-FITC/PI staining based flow cytometry assay (reference value: 95.6%); type: functional; conditions: read-out: Activity; outline: as §4
[19] = test system: NCI-H2228; assay: Induction of apoptosis in human NCI-H2228 cells assessed as early apoptotic cells at 25 nM measured after 24 hrs by Annexin V-FITC/PI staining based flow cytometry assay (reference value: 2.18%); type: functional; outline: as §4
[20] = test system: NCI-H2228; assay: Induction of apoptosis in human NCI-H2228 cells assessed as late apoptotic cells at 25 nM measured after 24 hrs by Annexin V-FITC/PI staining based flow cytometry assay (reference value: 2.02%); type: functional; outline: as §4
[21] = test system: NCI-H2228; assay: Induction of apoptosis in human NCI-H2228 cells assessed as necrotic cells at 25 nM measured after 24 hrs by Annexin V-FITC/PI staining based flow cytometry assay (reference value: 0.21%); type: functional; outline: as §4
[22] = test system: NCI-H2228; assay: Induction of apoptosis in human NCI-H2228 cells assessed as viable cells at 50 nM measured after 24 hrs by Annexin V-FITC/PI staining based flow cytometry assay (reference value: 95.6%); type: functional; conditions: read-out: Activity; outline: as §4
[23] = test system: NCI-H2228; assay: Induction of apoptosis in human NCI-H2228 cells assessed as early apoptotic cells at 50 nM measured after 24 hrs by Annexin V-FITC/PI staining based flow cytometry assay (reference value: 2.18%); type: functional; outline: as §4
[24] = test system: NCI-H2228; assay: Induction of apoptosis in human NCI-H2228 cells assessed as late apoptotic cells at 50 nM measured after 24 hrs by Annexin V-FITC/PI staining based flow cytometry assay (reference value: 2.02%); type: functional; outline: as §4
[25] = test system: NCI-H2228; assay: Induction of apoptosis in human NCI-H2228 cells assessed as necrotic cells at 50 nM measured after 24 hrs by Annexin V-FITC/PI staining based flow cytometry assay (reference value: 0.21%); type: functional; outline: as §4
[26] = test system: NCI-H2228; assay: Induction of apoptosis in human NCI-H2228 cells assessed as viable cells at 5 nM measured after 48 hrs by Annexin V-FITC/PI staining based flow cytometry assay (reference value: 95.3%); type: functional; conditions: read-out: Activity; outline: as §4
[27] = test system: NCI-H2228; assay: Induction of apoptosis in human NCI-H2228 cells assessed as early apoptotic cells at 5 nM measured after 48 hrs by Annexin V-FITC/PI staining based flow cytometry assay (reference value: 1.58%); type: functional; outline: as §4
[28] = test system: NCI-H2228; assay: Induction of apoptosis in human NCI-H2228 cells assessed as late apoptotic cells at 5 nM measured after 48 hrs by Annexin V-FITC/PI staining based flow cytometry assay (reference value: 0.23%); type: functional; outline: as §4
[29] = test system: NCI-H2228; assay: Induction of apoptosis in human NCI-H2228 cells assessed as necrotic cells at 5 nM measured after 48 hrs by Annexin V-FITC/PI staining based flow cytometry assay (reference value: 2.88%); type: functional; outline: as §4
[30] = test system: NCI-H2228; assay: Induction of apoptosis in human NCI-H2228 cells assessed as viable cells at 25 nM measured after 48 hrs by Annexin V-FITC/PI staining based flow cytometry assay (reference value: 95.3%); type: functional; conditions: read-out: Activity; outline: as §4
[31] = test system: NCI-H2228; assay: Induction of apoptosis in human NCI-H2228 cells assessed as early apoptotic cells at 25 nM measured after 48 hrs by Annexin V-FITC/PI staining based flow cytometry assay (reference value: 1.58%); type: functional; outline: as §4
[32] = test system: NCI-H2228; assay: Induction of apoptosis in human NCI-H2228 cells assessed as late apoptotic cells at 25 nM measured after 48 hrs by Annexin V-FITC/PI staining based flow cytometry assay (reference value: 0.23%); type: functional; outline: as §4
[33] = test system: NCI-H2228; assay: Induction of apoptosis in human NCI-H2228 cells assessed as necrotic cells at 25 nM measured after 48 hrs by Annexin V-FITC/PI staining based flow cytometry assay (reference value: 2.88%); type: functional; outline: as §4
[34] = test system: NCI-H2228; assay: Induction of apoptosis in human NCI-H2228 cells assessed as viable cells at 50 nM measured after 48 hrs by Annexin V-FITC/PI staining based flow cytometry assay (reference value: 95.3%); type: functional; conditions: read-out: Activity; outline: as §4
[35] = test system: NCI-H2228; assay: Induction of apoptosis in human NCI-H2228 cells assessed as early apoptotic cells at 50 nM measured after 48 hrs by Annexin V-FITC/PI staining based flow cytometry assay (reference value: 1.58%); type: functional; outline: as §4
[36] = test system: NCI-H2228; assay: Induction of apoptosis in human NCI-H2228 cells assessed as late apoptotic cells at 50 nM measured after 48 hrs by Annexin V-FITC/PI staining based flow cytometry assay (reference value: 0.23%); type: functional; outline: as §4
[37] = test system: NCI-H2228; assay: Induction of apoptosis in human NCI-H2228 cells assessed as necrotic cells at 50 nM measured after 48 hrs by Annexin V-FITC/PI staining based flow cytometry assay (reference value: 2.88%); type: functional; outline: as §4
[38] = test system: NCI-H2228; assay: Induction of apoptosis in human NCI-H2228 cells assessed as nuclear pyknosis at 5 to 50 nM measured after 48 hrs by Hoechst 33342 staining based flourescence microscopy method; type: functional, cell-based; conditions: dose 5-50 nM
Outline: (§5)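 Nuclear morphology: NCI-H2228 cells treated 48 h at 5, 25 and 50 nM, stained with Hoechst 33342, imaged on an inverted fluorescence microscope. Performed three times, representative images shown.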

[39] = test system: NCI-H2228; assay: Induction of apoptosis in human NCI-H2228 cells assessed as nuclear fragmentation at 5 to 50 nM measured after 48 hrs by Hoechst 33342 staining based flourescence microscopy method; type: functional, cell-based; conditions: dose 5-50 nM; outline: as §5
[40] = test system: NCI-H2228; assay: Induction of apoptosis in human NCI-H2228 cells assessed as induction of mitochondrial membrane potential collapse at 5 to 50 nM measured after 24 hrs by JC-1 probe based flourescence microscopy; type: functional, cell-based; conditions: dose 5-50 nM
Outline: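 JC-1 read of mitochondrial membrane potential: NCI-H2228 cells given 5, 25 or 50 nM, or DMSO 0.01%, for 24 h, then probe-loaded 30 min and viewed by fluorescence microscopy for red aggregate versus green monomer signal. Three experiments.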

[41] = test system: NCI-H2228; assay: Inhibition of cell migration in human NCI-H2228 cells assessed as reduction in wound closure at 25 nM measured after 12 to 24 hrs by wound healing assay based phase contrast microscopy method; type: functional; conditions: time 12-24 hrs
Outline: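 Wound-closure migration: NCI-H2228 cells kept in 1640 medium containing compound for 12 h or 24 h, photographed by phase contrast microscopy (4× objective); untreated control for comparison. Three experiments.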

## CCC(=O)Nc1cc(Nc2ncc(Cl)c(Nc3ccc(F)cc3[S+]([O-])CC)n2)c(OC)cc1N1CCN(C)CC1 (stereo unspecified)
[1]
  IC50: 24.4 nM
[2]
  IC50: 8.11 nM
[3]
  Activity: 71.23%
[4]
  Activity: 20.22%
[5]
  Activity: 8.55%
[6]
  Activity: 82.13%
[7]
  Activity: 10.21%
[8]
  Activity: 7.16%
[9]
  Activity: 86.49%
[10]
  Activity: 10.1%
[11]
  Activity: 3.41%
[12]
  Activity: Active
[13]
  Activity: Active
[14]
  viability at 0.005 µM: 83.2%
[15]
  Activity: 9.56%
[16]
  Activity: 7.02%
[17]
  Activity: 0.17%
[18]
  viability at 0.025 µM: 76.3%
[19]
  Activity: 13.9%
[20]
  Activity: 9.63%
[21]
  Activity: 0.17%
[22]
  viability at 0.05 µM: 76.1%
[23]
  Activity: 18.3%
[24]
  Activity: 5.14%
[25]
  Activity: 0.47%
[26]
  viability at 0.005 µM: 77%
[27]
  Activity: 8.19%
[28]
  Activity: 14.1%
[29]
  Activity: 0.69%
[30]
  viability at 0.025 µM: 42.8%
[31]
  Activity: 19.9%
[32]
  Activity: 37.1%
[33]
  Activity: 0.22%
[34]
  viability at 0.05 µM: 10.1%
[35]
  Activity: 7.9%
[36]
  Activity: 77.5%
[37]
  Activity: 4.55%
[38]
  Activity: Active
[39]
  Activity: Active
[40]
  Activity: Active
[41]
  Activity: Active
